Assay type in all cases: cell-based
The target of test [1] is T1, Toll-like receptor 8 (Homo sapiens) (UniProt Q9NR97).
T1 sequence (whole entry): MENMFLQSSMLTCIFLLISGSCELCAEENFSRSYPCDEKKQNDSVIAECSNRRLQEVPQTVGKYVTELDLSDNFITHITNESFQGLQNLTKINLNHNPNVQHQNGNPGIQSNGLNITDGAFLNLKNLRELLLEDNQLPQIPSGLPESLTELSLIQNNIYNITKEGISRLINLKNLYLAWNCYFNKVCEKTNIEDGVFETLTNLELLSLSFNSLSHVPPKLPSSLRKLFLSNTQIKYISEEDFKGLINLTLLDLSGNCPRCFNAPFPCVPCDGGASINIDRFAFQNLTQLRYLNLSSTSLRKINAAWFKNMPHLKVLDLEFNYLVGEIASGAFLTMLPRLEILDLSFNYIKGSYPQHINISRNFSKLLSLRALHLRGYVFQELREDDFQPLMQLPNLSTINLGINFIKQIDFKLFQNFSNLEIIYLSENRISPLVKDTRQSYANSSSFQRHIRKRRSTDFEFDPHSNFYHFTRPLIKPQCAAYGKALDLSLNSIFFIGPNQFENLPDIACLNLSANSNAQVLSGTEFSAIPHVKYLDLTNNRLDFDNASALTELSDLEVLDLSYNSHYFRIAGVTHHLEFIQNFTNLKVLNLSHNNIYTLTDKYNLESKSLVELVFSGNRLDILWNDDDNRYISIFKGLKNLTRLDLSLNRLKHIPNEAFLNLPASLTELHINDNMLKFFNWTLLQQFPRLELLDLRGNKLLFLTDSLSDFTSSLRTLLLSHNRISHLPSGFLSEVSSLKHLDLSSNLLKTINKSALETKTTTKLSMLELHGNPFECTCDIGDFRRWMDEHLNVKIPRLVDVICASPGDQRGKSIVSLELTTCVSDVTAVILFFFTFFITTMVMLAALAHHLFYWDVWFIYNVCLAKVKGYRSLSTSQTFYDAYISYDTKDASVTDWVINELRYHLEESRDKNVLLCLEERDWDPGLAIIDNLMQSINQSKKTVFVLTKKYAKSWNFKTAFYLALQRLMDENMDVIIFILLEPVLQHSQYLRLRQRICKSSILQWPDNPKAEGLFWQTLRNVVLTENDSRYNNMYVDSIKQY
Put plainly: Agonist activity at human TLR8 expressed in HEK293 cells assessed as induction of NF-kappaB activity at 100 uM by secreted alkaline phosphatase reporter gene assay. In short, it runs like this:
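TLR8 reporter HEK293 cells carrying an NF-κB/AP-1-inducible secreted alkaline phosphatase were exposed to stimuli, with 100 µM as the top concentration tested. sAP released into the supernatant was read at 620 nm with a chromogenic substrate. Samples were run in quadruplicate.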
In general terms: Reporter assays use an easily measured gene product as a stand-in for the process of interest.

Another test concerns the target T2, Toll-like receptor 8 (Homo sapiens, UniProt Q9NR97).
T2 sequence (Q9NR97 whole entry): T1 sequence (whole entry)
Put plainly: Agonist activity at human TLR8 expressed in HEK293 cells assessed as induction of NF-kappaB activity by secreted alkaline phosphatase reporter gene assay. Summed up:
(§1)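 HEK293 reporter lines stably co-transfected with the respective human TLR and an NF-κB/AP-1-driven secreted alkaline phosphatase gene, kept in selection medium. About 10^5 cells/ml were incubated with graded concentrations of stimuli. Supernatant sAP was read spectrophotometrically at 620 nm using a chromogenic substrate in detection medium. EC50 was taken as the arithmetic mean of quadruplicate samples.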

For test [2], the target named is Toll-like receptor 4 (Homo sapiens) (UniProt O00206). Kind of test: Agonist activity at human TLR4 expressed in HEK293 cells assessed as induction of NF-kappaB activity by secreted alkaline phosphatase reporter gene assay. Summed up:
as §1

For test [3], the target named is T3, Toll-like receptor 7 (Homo sapiens) (UniProt Q9NYK1).
T3 sequence (whole entry): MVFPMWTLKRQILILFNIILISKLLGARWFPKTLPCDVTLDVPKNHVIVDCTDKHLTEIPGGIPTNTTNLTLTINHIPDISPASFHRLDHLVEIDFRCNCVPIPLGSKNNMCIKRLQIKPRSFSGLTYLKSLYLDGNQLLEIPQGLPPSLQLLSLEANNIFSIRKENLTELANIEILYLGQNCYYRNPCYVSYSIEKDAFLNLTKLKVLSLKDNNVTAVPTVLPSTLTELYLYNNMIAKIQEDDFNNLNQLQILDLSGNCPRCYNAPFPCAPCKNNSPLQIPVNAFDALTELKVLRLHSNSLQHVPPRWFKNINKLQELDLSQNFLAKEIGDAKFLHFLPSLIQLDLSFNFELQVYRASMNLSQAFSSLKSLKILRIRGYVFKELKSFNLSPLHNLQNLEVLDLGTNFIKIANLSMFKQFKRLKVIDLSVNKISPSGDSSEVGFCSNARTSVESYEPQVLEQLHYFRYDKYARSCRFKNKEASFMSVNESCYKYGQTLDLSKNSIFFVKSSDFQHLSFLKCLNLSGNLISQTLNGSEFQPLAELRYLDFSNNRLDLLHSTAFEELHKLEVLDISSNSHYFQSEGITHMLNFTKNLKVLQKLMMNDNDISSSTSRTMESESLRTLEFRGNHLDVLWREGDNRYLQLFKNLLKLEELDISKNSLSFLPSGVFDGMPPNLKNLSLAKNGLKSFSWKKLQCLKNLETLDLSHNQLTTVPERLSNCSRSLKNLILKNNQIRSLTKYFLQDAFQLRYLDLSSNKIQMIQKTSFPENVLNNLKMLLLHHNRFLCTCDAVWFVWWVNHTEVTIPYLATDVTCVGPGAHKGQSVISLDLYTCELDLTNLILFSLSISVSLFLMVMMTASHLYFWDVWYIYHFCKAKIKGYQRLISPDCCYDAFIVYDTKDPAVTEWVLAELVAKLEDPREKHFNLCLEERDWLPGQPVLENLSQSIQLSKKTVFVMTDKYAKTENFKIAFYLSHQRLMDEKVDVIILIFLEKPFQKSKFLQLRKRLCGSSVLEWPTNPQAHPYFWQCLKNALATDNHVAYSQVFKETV
Put plainly: Agonist activity at human TLR7 expressed in HEK293 cells assessed as induction of NF-kappaB activity by secreted alkaline phosphatase reporter gene assay. Summed up: as §1

Test [4] has as its target Toll-like receptor 3 (Homo sapiens) (UniProt O15455). Put plainly: Agonist activity at human TLR3 expressed in HEK293 cells assessed as induction of NF-kappaB activity by secreted alkaline phosphatase reporter gene assay. Summed up:
as §1

For test [5], the target named is Toll-like receptor 5 (Homo sapiens) (UniProt O60602). Kind of test: Agonist activity at human TLR5 expressed in HEK293 cells assessed as induction of NF-kappaB activity by secreted alkaline phosphatase reporter gene assay. Summed up: as §1
Sequence of Toll-like receptor 5 (Homo sapiens) (O60602 whole entry): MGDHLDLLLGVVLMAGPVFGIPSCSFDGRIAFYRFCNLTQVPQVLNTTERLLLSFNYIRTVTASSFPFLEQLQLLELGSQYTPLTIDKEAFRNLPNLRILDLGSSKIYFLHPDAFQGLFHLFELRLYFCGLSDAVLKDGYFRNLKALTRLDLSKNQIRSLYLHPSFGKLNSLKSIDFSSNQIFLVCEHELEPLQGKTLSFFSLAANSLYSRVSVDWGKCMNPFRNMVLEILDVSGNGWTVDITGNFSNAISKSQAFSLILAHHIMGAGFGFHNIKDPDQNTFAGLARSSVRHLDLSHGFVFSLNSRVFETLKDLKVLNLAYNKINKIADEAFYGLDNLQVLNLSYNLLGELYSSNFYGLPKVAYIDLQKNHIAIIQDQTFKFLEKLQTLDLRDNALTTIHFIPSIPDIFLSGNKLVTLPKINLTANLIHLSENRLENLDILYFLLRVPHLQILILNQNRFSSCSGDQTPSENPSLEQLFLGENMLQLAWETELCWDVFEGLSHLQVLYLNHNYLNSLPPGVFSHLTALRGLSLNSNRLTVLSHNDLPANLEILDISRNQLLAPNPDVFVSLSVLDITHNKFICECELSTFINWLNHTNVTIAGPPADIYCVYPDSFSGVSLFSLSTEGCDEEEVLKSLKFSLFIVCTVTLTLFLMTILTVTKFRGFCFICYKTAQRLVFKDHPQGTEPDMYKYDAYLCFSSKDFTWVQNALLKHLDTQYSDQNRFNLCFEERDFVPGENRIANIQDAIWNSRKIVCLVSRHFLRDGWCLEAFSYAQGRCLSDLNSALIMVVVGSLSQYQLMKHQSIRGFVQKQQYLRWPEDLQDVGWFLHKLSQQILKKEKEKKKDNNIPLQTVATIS
Test [6] has as its target Toll-like receptor 2 (Homo sapiens) (UniProt O60603). Kind of test: Agonist activity at human TLR2 expressed in HEK293 cells assessed as induction of NF-kappaB activity by secreted alkaline phosphatase reporter gene assay. In short, it runs like this:
as §1

Test [7] has as its target T4, Toll-like receptor 9 (Homo sapiens) (UniProt Q9NR96).
T4 sequence (whole entry): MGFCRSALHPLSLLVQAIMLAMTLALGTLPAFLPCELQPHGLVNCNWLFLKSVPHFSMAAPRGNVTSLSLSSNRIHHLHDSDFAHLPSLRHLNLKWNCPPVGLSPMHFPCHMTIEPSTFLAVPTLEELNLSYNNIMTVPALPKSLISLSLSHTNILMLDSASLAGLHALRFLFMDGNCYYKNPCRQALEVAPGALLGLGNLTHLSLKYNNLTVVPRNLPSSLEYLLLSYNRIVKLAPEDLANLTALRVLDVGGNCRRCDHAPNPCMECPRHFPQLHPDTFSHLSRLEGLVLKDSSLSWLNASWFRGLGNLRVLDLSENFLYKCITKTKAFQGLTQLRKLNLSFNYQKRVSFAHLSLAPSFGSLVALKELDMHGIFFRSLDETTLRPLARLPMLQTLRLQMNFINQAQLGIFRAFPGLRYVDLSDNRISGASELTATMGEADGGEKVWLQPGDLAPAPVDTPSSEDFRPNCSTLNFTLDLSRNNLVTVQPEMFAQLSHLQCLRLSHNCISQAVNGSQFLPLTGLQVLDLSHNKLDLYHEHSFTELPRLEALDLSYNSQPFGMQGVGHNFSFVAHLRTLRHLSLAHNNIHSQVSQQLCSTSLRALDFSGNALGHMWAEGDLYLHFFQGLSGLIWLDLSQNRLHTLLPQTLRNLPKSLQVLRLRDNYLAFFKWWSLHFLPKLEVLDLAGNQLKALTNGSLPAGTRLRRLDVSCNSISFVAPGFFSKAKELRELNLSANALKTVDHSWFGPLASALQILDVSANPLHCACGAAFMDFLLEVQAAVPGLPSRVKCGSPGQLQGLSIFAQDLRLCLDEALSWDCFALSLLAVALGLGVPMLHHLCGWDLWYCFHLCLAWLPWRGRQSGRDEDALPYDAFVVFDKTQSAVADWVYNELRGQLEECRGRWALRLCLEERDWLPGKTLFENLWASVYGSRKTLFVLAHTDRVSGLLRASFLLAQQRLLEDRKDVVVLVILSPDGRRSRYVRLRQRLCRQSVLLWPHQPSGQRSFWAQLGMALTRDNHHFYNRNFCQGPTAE
Put plainly: Agonist activity at human TLR9 expressed in HEK293 cells assessed as induction of NF-kappaB activity by secreted alkaline phosphatase reporter gene assay. Summed up: as §1

Here are results for 26 compounds from ChEMBL document CHEMBL4428062, “Human Toll-like Receptor (TLR) 8-Specific Agonistic Activity in Substituted Pyrimidine-2,4-diamines” (J Med Chem, 2016).

For orientation: EC50 means the midpoint of the concentration-response curve.

Activity calls are given as the source filed them. The calls are words filed in the database; no cut-off is given here.

Sequence of Toll-like receptor 2 (Homo sapiens) (O60603 whole entry): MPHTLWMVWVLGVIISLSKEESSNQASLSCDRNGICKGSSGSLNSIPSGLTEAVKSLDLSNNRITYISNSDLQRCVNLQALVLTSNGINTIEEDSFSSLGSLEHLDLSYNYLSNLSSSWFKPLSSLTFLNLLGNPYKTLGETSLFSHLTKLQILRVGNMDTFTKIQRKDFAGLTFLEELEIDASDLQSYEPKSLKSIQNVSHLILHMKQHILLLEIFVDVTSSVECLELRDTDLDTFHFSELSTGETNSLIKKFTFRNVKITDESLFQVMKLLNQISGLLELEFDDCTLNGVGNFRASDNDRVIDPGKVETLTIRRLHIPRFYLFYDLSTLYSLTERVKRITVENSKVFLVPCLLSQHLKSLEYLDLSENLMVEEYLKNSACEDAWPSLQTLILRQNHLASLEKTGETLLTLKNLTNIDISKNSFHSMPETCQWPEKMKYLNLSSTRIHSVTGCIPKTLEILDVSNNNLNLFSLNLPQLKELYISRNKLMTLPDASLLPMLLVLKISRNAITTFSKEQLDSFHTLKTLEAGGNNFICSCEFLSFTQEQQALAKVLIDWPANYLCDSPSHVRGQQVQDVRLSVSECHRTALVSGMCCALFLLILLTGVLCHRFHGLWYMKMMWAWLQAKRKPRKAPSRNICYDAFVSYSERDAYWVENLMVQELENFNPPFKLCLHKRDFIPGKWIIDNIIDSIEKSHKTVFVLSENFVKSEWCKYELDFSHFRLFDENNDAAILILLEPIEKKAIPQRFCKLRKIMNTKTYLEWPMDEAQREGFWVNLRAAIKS
Sequence of Toll-like receptor 4 (Homo sapiens) (O00206 whole entry): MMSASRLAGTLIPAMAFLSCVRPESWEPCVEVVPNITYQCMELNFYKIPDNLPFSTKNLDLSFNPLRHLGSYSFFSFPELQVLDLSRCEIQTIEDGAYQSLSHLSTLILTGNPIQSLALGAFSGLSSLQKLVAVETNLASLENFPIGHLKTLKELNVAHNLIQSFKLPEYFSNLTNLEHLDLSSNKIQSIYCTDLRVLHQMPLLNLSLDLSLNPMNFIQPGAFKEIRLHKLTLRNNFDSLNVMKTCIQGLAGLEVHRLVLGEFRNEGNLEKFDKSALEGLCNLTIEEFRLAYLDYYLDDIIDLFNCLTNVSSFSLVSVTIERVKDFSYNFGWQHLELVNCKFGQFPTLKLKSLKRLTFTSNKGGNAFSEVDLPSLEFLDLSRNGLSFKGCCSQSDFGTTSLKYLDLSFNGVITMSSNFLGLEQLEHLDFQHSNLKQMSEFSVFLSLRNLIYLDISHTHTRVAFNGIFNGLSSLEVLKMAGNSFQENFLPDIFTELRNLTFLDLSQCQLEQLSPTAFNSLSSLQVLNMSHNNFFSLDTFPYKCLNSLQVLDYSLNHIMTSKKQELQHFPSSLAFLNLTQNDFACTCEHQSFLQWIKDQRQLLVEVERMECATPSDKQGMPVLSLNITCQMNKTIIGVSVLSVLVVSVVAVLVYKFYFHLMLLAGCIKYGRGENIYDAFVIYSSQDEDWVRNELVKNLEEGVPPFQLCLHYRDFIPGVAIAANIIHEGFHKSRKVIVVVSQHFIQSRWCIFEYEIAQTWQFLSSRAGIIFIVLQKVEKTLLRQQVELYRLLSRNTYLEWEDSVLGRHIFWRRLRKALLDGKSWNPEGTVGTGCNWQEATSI
Sequence of Toll-like receptor 3 (Homo sapiens) (O15455 whole entry): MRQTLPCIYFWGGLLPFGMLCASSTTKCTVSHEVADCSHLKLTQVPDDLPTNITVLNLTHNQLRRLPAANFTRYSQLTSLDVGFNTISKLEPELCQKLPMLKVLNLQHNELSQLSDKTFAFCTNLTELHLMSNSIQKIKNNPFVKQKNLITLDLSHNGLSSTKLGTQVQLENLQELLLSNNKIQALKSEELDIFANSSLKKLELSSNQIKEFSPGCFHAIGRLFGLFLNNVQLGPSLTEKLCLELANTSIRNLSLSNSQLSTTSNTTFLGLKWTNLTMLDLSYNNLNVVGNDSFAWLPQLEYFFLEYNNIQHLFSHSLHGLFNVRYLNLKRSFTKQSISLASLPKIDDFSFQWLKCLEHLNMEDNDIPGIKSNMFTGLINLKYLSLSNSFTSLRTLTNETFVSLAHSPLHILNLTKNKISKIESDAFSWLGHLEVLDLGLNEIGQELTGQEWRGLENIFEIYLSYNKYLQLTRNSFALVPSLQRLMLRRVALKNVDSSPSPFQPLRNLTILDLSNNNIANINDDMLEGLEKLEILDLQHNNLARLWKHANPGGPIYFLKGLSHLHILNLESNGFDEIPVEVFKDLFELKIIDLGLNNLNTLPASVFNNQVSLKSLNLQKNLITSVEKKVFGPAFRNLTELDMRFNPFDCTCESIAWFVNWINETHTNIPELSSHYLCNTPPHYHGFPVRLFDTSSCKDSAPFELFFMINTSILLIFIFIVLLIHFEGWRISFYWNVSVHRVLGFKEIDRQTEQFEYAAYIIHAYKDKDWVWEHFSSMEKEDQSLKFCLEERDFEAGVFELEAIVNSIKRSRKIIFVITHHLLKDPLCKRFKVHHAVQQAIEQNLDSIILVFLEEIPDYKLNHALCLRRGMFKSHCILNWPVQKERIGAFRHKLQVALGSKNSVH

Consider `CCCCNc1nc(N)nc(-c2ccccc2)c1CCCN`, for which the result in test [1] was inactive.
In the case of `CCCCNc1nc(N)nc(C)c1CCCCCN`, at Toll-like receptor 8, the EC50 worked out at 0.3 µM.
As to `CCCC#Cc1cc(C)nc(N)n1`, the outcome in test [1] was inactive.
`CCCCNc1cc(N)nc(N)n1`: the outcome in test [1] was inactive.
Still for that read-out and setting: then `CCCCOc1nc(N)nc(C)c1I`, with “inactive”.
Regarding `CCCCNc1nc(N)nc(C)c1Cl`, on Toll-like receptor 8, the EC50 came out at 20 µM.
Take `CCCCSc1nc(N)nc(C)c1I`: the outcome in test [1] was inactive.
Consider `CCCCNc1nc(N)nc(C)c1CCCN`, for which the outcome in test [2], in test [3], in test [4], in test [5], in test [6] and in test [7] was inactive.
As to `CCCCNc1nc(N)nc(N)c1I`, the outcome in test [1] was inactive.
Take `CCCCNc1nc(N)nc(C)c1Cc1ccccc1`: the EC50 on Toll-like receptor 8 stood at 1.2 µM.
Regarding `CCCCN(Cc1ccccc1)c1nc(N)nc(C)c1I`, in test [1], the result was inactive.
On the same count and under the same terms, then `CCCCNc1nc(N)nc(Cl)c1I`, with “inactive”; and `CCCCNc1cc(Cl)nc(N)n1`, with “inactive”.
Regarding `CCCCNc1nc(N)nc(-c2ccccc2)c1I`, the outcome in test [1] was inactive.
Take `CCCCNc1nc(N)nc(OC)c1I`: the outcome in test [1] was inactive.
Still for that read-out and setting: then `CCCCCCNc1nc(N)nc(C)c1I`, with “inactive”.
With `CCCCNc1nc(N)nc(C)c1Br`, the EC50 at Toll-like receptor 8 was found to be 8.5 µM.
The same measure, in the same setting: then `CCCCCNc1nc(N)nc(C)c1I`, with 3.7 µM.
With `CCCCCc1cc(C)nc(N)n1`, the outcome in test [1] was inactive.
Turning to `CCCCNc1nc(N)ncc1I`, the outcome in test [1] was inactive.
`CCCCNc1cc(OC)nc(N)n1`: the result in test [1] was inactive.
Turning to `CCCCNc1nc(N)nc(C)c1F`, at Toll-like receptor 8, the concentration giving a half-maximal response (EC50) came out at 34 µM.
`CCCCCc1nc(N)nc(C)c1I`: the outcome in test [1] was inactive.
Take `CCCCN(C)c1nc(N)nc(C)c1I`: in test [1], the result was inactive.
Still for that read-out and setting: the entry for `CCCNc1nc(N)nc(C)c1I` is “inactive”.
In the case of `CCCCNc1cc(C)nc(N)n1`, the result in test [2], in test [3], in test [4], in test [5], in test [6] and in test [7] was inactive.
